Compounds with a hit are over-represented: about 2.3% of the library has one in this group of screens.
UBC13 inh = human UBC13 polyubiquitination inhibition | P61088 | UBC13 polyubiquitin chain formation, TR-FRET | inhibition, % at 20 µM | hit rate 0.47% among 330,000 | AID 485273; in the data active = inhibition above about 45%, passing the limit was not always enough
Target sequence (P61088 whole entry, looked up): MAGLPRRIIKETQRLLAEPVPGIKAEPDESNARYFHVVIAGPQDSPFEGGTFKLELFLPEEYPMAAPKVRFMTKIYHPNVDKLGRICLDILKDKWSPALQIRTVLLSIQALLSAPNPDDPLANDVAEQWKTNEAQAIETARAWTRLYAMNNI
PP5 primary = blocks human protein phosphatase 5 activity; P53041; purified PP5c, OMFP substrate fluorescence; inhibition, % at 6.7 µM; hit rate 0.18% among 320,000; AID 1987;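 active = inhibition above the campaign's mean inhibition across all tested compounds plus 3 SD, cut at about 9.5% in these data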
PP1 inh = PP1-alpha (human) inhibition in PP5 counter-screen | P62136 | purified PP1alpha, OMFP fluorescence | inhibition, % at 6.7 µM | hit rate 0.9% among 320,000;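 active = inhibition above the mean inhibition of all tested compounds plus 3 SD, computed separately for each screening campaign, cut at about 15% in these data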
Target sequence (P62136 whole entry, looked up): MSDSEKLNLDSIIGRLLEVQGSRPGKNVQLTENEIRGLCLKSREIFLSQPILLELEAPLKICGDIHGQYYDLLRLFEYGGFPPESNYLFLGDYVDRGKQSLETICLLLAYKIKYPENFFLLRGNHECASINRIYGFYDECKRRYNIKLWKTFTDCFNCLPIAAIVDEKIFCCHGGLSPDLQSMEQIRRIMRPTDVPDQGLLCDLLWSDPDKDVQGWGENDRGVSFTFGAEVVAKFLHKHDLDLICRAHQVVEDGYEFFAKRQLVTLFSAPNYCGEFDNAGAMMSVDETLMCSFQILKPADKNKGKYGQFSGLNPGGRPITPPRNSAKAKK
UCH37 DUB inh = inhibitors of human deubiquitinating enzyme UCH37. hit rate 0.33% among 330,000. inhibition, % (no concentration beside the values). Q9Y5K5. AID 588478. purified proteasome/UCH37, Ub-AMC cleavage fluorescence;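 active = mean inhibition over replicate wells above about 20%, limit read from the data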
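assay system = human UCH37 enzyme supplied as purified proteasome complex | amount = proteasome at 0.15 nM in the dispensed enzyme solution | schedule = 30 min compound-proteasome preincubation then 25 min substrate reaction, room temperature | measured by = fluorescence, ex 355 nm, em 460 nm | benchmarks = no-proteasome wells (full inhibition) and compound-free wells (no inhibition)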
Fh CTSL1 inh = cathepsin L1 inhibition, PFM18AAP counter-screen; recombinant F. hepatica cathepsin L1, Z-Leu-Arg-MCA fluorescence; hit rate 0.49% among 300,000; inhibition, % at 5.96 µM; AID 1906;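 active = inhibition above the mean of all tested compounds plus 3 SD, set per screening campaign, cut at about 17% in these data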
PREPL inh = inhibitors of human prolyl oligopeptidase-like enzyme PREPL; recombinant PREPL, fluorescence polarization activity-based probe; AID 2751; inhibition, % at 5.96 µM; hit rate 0.68% among 320,000; Q4J6C6; in the data active = inhibition above about 43%
PP5 inh confirm = confirmation of human PP5 phosphatase inhibitors; shares compounds with PP5 primary; inhibition, % at 6.7 µM; AID 2331; hit rate 22% among 460; Purified PP5, fluorogenic phosphatase substrate, fluorescence; in the data active = inhibition above about 9.5%
PP1 inh counter = PP1 phosphatase inhibition, counter-screen for PP5 inhibitors | PP1 enzyme, fluorescent phosphatase substrate | inhibition, % at 6.7 µM | hit rate 4% among 460 | shares compounds with PP5 primary; in the data active = inhibition above about 16%
Large screens that a line does not name were inactive (follow-up assays come after a bar, where shown); ! = repeats disagree.

CCOC(=O)c1c(C)oc(N=Cc2ccccc2O)c1C#N	none (no result: UBC13 inh, PP5 primary, PP1 inh, Fh CTSL1 inh, PREPL inh)
O=C1c2ccccc2C(=O)C12OC2c1cccc2ccccc12 (stereo not given)	PP5 primary 10, UCH37 DUB inh 24, Fh CTSL1 inh 62 | PP5 inh confirm 35 | PP1 inh counter 17
COCc1cc(C)nc(OCC(=O)NN=Cc2cc(C)n(-c3cccc(C(F)(F)F)c3)c2C)c1C#N	none (no result: UBC13 inh, PP5 primary, PP1 inh, Fh CTSL1 inh, PREPL inh)
Cn1c(NC(=O)C[n+]2cc(-c3ccccc3)n3c2CCC3)cc(=O)n(C)c1=O	none
O=S(=O)(c1ccc(OC(F)(F)F)cc1)N1CCC(O)(c2cccc(C(F)(F)F)c2)CC1	PP5 primary 11 | PP5 inh confirm inactive | PP1 inh counter inactive
CCOc1ccc(NC(=O)c2ccccc2OCC(=O)c2ccc(C)cc2)cc1	PP5 primary 9.8 | PP5 inh confirm inactive | PP1 inh counter inactive
O=C(NNc1ccc(C(F)(F)F)cc1[N+](=O)[O-])c1ccc(NS(=O)(=O)c2ccc(F)cc2)cc1	PP5 primary 10 (no result: UBC13 inh) | PP5 inh confirm inactive | PP1 inh counter inactive
Cc1ccc(OC(F)F)c(NC(=O)Nc2cccc(C(F)(F)F)c2)c1	PP5 primary 13 | PP5 inh confirm inactive | PP1 inh counter inactive
CCOc1ccc(NC(=O)N2CCC(C(N)=O)(N3CCCCC3)CC2)cc1	PP5 primary 11 | PP5 inh confirm inactive | PP1 inh counter inactive
Cc1ccc(Nc2nc(/N=C/NO)n[nH]2)cc1C	PP5 primary 11 (no result: UCH37 DUB inh) | PP5 inh confirm inactive | PP1 inh counter inactive
CCc1ccccc1NC(=O)N1CCCC(CCC(=O)N(C)CCc2ccccn2)C1 (stereo not given)	none
COc1ccc(N2C(=O)CSC2=NC(=S)Nc2ccccc2)cc1	none (no result: UBC13 inh, PP5 primary, PP1 inh, Fh CTSL1 inh, PREPL inh)
CCOC(=O)Cn1c(-c2ccccc2)nc2ccccc2c1=O	PP5 primary 11 | PP5 inh confirm inactive | PP1 inh counter inactive
c1ccc2c(C3CCO3)cccc2c1 (stereo not given)	none (no result: Fh CTSL1 inh)
CCOc1cc(C=NNC(=O)C(C)Sc2ccccc2)ccc1O (stereo not given)	none (no result: UBC13 inh, PP5 primary, PP1 inh, Fh CTSL1 inh, PREPL inh)
O=C(NCc1cccc(Cl)c1)C1CCCN(c2ncnc3c2nc2n3CCCCC2)C1 (stereo not given)	none
Cc1ccnc(NC(=O)COC(=O)c2ccc(F)cc2F)n1	PP5 primary 15 | PP5 inh confirm inactive | PP1 inh counter inactive
CC1=NN(c2ccc([N+](=O)[O-])cc2)C(=O)/C1=C\N(C)C	none
Cc1cnc(NC(=O)C2=C(O)c3ccccc3S(=O)(=O)N2C)s1	PP5 primary 15! | PP5 inh confirm inactive | PP1 inh counter inactive
C=C(C)CSC1=C(C#N)C(c2ccsc2)CC(=O)N1 (stereo not given)	PP5 primary 11 | PP5 inh confirm inactive | PP1 inh counter inactive
O=C1N/C(=N\S(=O)(=O)Cc2ccccc2)S/C1=C/c1cccc([N+](=O)[O-])c1	PP5 primary 11 (no result: UCH37 DUB inh) | PP5 inh confirm inactive | PP1 inh counter inactive
COc1ccc(C=NNC(=O)c2cccc(Br)c2)cc1CSc1ccccn1	none (no result: UBC13 inh, PP5 primary, PP1 inh, Fh CTSL1 inh, PREPL inh)
NC(=O)C1(N2CCCCC2)CCN(C(=S)Nc2ccccc2)CC1	none
CCNc1nc(Nc2ccc(C)c(Cl)c2)c2cnn(C)c2n1	PP5 primary 10 | PP5 inh confirm inactive | PP1 inh counter inactive
CC(C)(C)OC(=O)NCCCC[C@H](NC(=O)c1[nH]cnc1C(=O)Nc1ccccc1)C(=O)OC(C)(C)C	PP5 primary 11 | PP5 inh confirm inactive | PP1 inh counter inactive
COc1ccc(-c2cc(-c3c(O)c(OC)c4occc4c3OC)[nH]n2)cc1	PP5 primary 11 | PP5 inh confirm inactive | PP1 inh counter inactive
CCCCNc1nc(Nc2ccc(C)c(Cl)c2)c2cnn(C)c2n1	none
O=C(Nc1cccc2ncccc12)c1ccc(-c2ccc(Br)cc2)o1	PP5 primary 13 | PP5 inh confirm inactive | PP1 inh counter inactive
Cn1ccnc1C(=O)c1ccc(Cl)c(S(=O)(=O)N2CCOCC2)c1	PP5 primary 10.0 | PP5 inh confirm inactive | PP1 inh counter inactive
CC(C)C[C@H](NC(=O)c1nc[nH]c1C(=O)N[C@@H](CCCCNC(=O)OC(C)(C)C)C(=O)OC(C)(C)C)C(=O)OC(C)(C)C	PP5 primary 14 | PP5 inh confirm inactive | PP1 inh counter inactive
CC(=NNc1cccc(C(=O)O)c1)c1ccc(Cl)s1	none (no result: UBC13 inh, PP5 primary, PP1 inh, Fh CTSL1 inh, PREPL inh)
Cc1c(C(O)CN2CCN(Cc3ccc4c(c3)OCO4)CC2)c2ccccc2n1C (stereo not given)	none
O=C(/C=C/c1ccco1)NC(=S)Nc1ccccc1N1CCOCC1	PP5 primary 9.7 | PP5 inh confirm inactive | PP1 inh counter inactive
CN1c2ccsc2C(=NNc2ccc(F)cc2)CS1(=O)=O	none (no result: UBC13 inh, PP5 primary, PP1 inh, Fh CTSL1 inh, PREPL inh)
O=C1CN(c2nc(-c3cccnc3)nc3scc(-c4ccccc4)c23)CCN1	PP5 primary 10 | PP5 inh confirm inactive | PP1 inh counter inactive
COc1cccc(CSCC(=O)NCCc2ccccc2)c1OC	PP5 primary 10 | PP5 inh confirm inactive | PP1 inh counter inactive
Clc1ccc(OCCn2ccnc2)cc1Cl	PP5 primary 10 | PP5 inh confirm inactive | PP1 inh counter inactive
Nc1nnc(SCc2ccc(F)cc2Cl)s1	PP5 primary 13 | PP5 inh confirm inactive | PP1 inh counter inactive
COc1ccc(C(=O)Nc2ccc(S(=O)(=O)NC(C)=O)cc2)cc1	PP5 primary 12 | PP5 inh confirm inactive | PP1 inh counter inactive
COc1ccc(C(=O)Nc2ccccc2C(=O)NN=Cc2ccco2)cc1	none (no result: UBC13 inh, PP5 primary, PP1 inh, Fh CTSL1 inh, PREPL inh)
CCOc1ccc(NC(=O)CC(C)=NNC(=O)Cc2cccs2)cc1	none (no result: UBC13 inh, PP5 primary, PP1 inh, Fh CTSL1 inh, PREPL inh)
O=C(NCc1ccccc1)C1CCCN(c2ncnc3c2nc2n3CCCCC2)C1 (stereo not given)	none
CCOc1ccc(C(C(=O)NCC2CCCO2)N(Cc2ccccc2)C(=O)c2snc(C(N)=O)c2N)cc1 (stereo not given)	none
CC(=O)Nc1ccc(NC(=O)CC(C)=NNC(=O)COc2cc(C)c(Br)cc2Br)cc1	none (no result: UBC13 inh, PP5 primary, PP1 inh, Fh CTSL1 inh, PREPL inh)
O=c1cc(-c2ccc(O)c(O)c2)oc2cc(O)cc(O)c12	none
CCCOc1ccc(NC(=O)c2c(-c3ccccc3)noc2C)cc1	none
COc1cc2c(C#N)c(N3CCCCC3)nc(N)c2c(N)n1	none
COc1cc(Br)cc(C=NNC(=O)Cc2ccc(C(F)(F)F)cc2[N+](=O)[O-])c1O	none (no result: UBC13 inh, PP5 primary, PP1 inh, Fh CTSL1 inh, PREPL inh)
O=C(C1CCN(c2ncnc3c2nc2n3CCCCC2)CC1)N1CCCCC1	none
Cc1ccccc1OCC(=O)Nc1ccccc1NC(=O)c1ccco1	none
CCOc1ccc(C2c3cc(OC)c(OC)cc3CC(=O)N2c2ccc(OC)cc2)cc1 (stereo not given)	PP5 primary 9.7 | PP5 inh confirm inactive | PP1 inh counter inactive
Cc1onc(-c2c(Cl)cccc2Cl)c1C(=O)N/N=C(\N)COc1ccc(Cl)cc1	PP5 primary 12 (no result: UCH37 DUB inh) | PP5 inh confirm inactive | PP1 inh counter inactive
CCC(=O)NN=C(C)CC(=O)Nc1cccc([N+](=O)[O-])c1	none (no result: UBC13 inh, PP5 primary, PP1 inh, Fh CTSL1 inh, PREPL inh)
O=C(COCC(=O)Nc1cccc(C(F)(F)F)c1)Nc1cccc(C(F)(F)F)c1	PP5 primary 10 | PP5 inh confirm 10 | PP1 inh counter inactive
